In the library only some 4.9% were active in any assay of this set; here they are far more common.
STAT1 act: activators of IFN-gamma induced STAT1 signaling; activation (% of control), % at 5.5 µM; 200,000 compounds, 2.6% hits; NIH 3T3 STAT1-luciferase reporter, luminescence; 100% = IFN-gamma alone, no compound; AID 932;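 active means activation above the screen-wide mean activation plus 3 SD, cut at about 130% in these data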;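 further: raw ratio to IFN-gamma control signal so 100% means no change and 0% no light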
APP 5'UTR act: activates APP 5'UTR luciferase reporter; SH-SY5Y APP 5'UTR luciferase reporter, luminescence; zero percent = DMSO vehicle wells; activation, % at 2 µM; 190,000 compounds, 1% hits; AID 1276;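 active means activation above a set limit, based on mean plus 3 SD of controls, cut at about 140% in these data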
STAT3 blocker: STAT3 signaling inhibition; U3A cells, IL-6 STAT3-luciferase reporter, luminescence; host cell line lacks STAT1; inhibition, % at 5.5 µM; 190,000 compounds, 0.89% hits;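 active means inhibition above the mean inhibition across all screened compounds plus 3 SD, cut at about 44% in these data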;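 further: 0% = DMSO only wells and 100% = 100 µM nifuroxazide control wells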
NF-kB neuron act: raises NF-kB expression in human neuronal cells; NF-kB reporter expression; stronger effect = higher value; fold change at 12.5 µM; 190,000 compounds, 1.6% hits; AID 1239; in the data active means fold change above about 3.3
STAT3 act: STAT3 signaling activation; U3A cells, IL-6 STAT3-luciferase reporter, luminescence; 100% = signal with IL-6 EC80 alone; activation (% of control), % at 5.6 µM; 190,000 compounds, 0.91% hits;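 active means activation above the screen-wide mean of compound activation plus 3 SD, cut at about 130% in these data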;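 further: 0% = background luminescence of wells with medium and substrate only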
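Material: human STAT1-deficient U3A cells with stable STAT3-luciferase reporter / Probe or stimulus: IL-6 stimulus at 33 ng/mL final / Schedule: 1 h compound pre-exposure, 6 h IL-6 stimulation, 37 °C / Technique: luminescence / Read-out basis: percent of IL-6-only median luminescence / Control set: IL-6-only high control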
STAT1 inh: reduces IFN-gamma driven STAT1 reporter signal | NIH 3T3 STAT1-luciferase reporter, luminescence | 200,000 compounds, 0.35% hits | inhibition, % at 5.5 µM;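 active means inhibition above a set limit, the mean inhibition across all tested compounds plus 3 SD, cut at about 34% in these data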;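 further: 0% = IFN-gamma with DMSO and 100% = IFN-gamma with 300 µM nifuroxazide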
The depositor's hits bear a star; . = no result shown.

SMILES | STAT1 act | APP 5'UTR act | STAT3 blocker | NF-kB neuron act | STAT3 act | STAT1 inh
COC(=O)Cc1ccc(NC(=O)c2ccc(C(C)(C)C)cc2)cc1 | 58 | -84 | 85* | 0.54 | 30 | 44*
S=c1[nH]nc(-c2cccs2)n1/N=C/c1c(Cl)cccc1Cl | 98 | 2 | 3 | 1.1 | 99 | 1
O=C(Nc1ccon1)c1ccc(N2CCCCC2)c([N+](=O)[O-])c1 | 150* | 133 | -5 | 3.2 | 110 | -58
Cc1ccc(OCc2cnc(Cl)s2)c(C)c1 | 137* | 43 | 11 | 1.1 | 95 | -45
Cc1ccc2nc(-c3ccc(N4C(=NC(=O)CCC(=O)O)SC5CS(=O)(=O)CC54)cc3)sc2c1 (configuration not stated) | 134* | 56 | -5 | 1 | 104 | -38
O=C(COc1ccc([N+](=O)[O-])cc1)Nc1ccncc1 | 95 | -7 | 14 | 0.88 | 91 | 4
CCOc1cc(/C=N/NC(=O)c2cccnc2)cc(Br)c1OCC(N)=O | 101 | 5 | -1 | . | 106 | -1
COc1ccc(-c2nc(NC3=NCCCCC3)sc2C)cc1 | 90 | -6 | -5 | 1 | 107 | 10
O=C(O)c1ccccc1NN=C1CCCCC1 | 138* | 125 | -18 | 3.4* | 116 | -43
COc1cc2c(cc1OC)-c1cc(N3CCCCCC3)nc(=O)n1CC2 | 104 | 13 | -13 | 0.71 | 114 | -4
CC(=O)Nc1cccc(-c2nnc(-c3ccccc3)o2)c1 | 130* | 82 | -3 | 2.2 | 104 | -37
COc1ccccc1C/C(N)=N/OC(=O)COc1cccc(C)c1C | 100 | 0 | 2 | 1.1 | 102 | -3
CN1CCN(CC(=O)Nc2ccccc2[N+](=O)[O-])CC1 | 105 | 10 | -6 | 5.5* | 104 | -5
CCCc1nc2c(c(=O)c3ccccc3n2C)c(=O)n1-c1ccc(F)cc1 | 108 | 5 | -27 | 1.2 | 119 | -9
c1ccc(Cc2nnc(-c3ccccc3)o2)cc1 | 130* | 50 | -11 | 2 | 112 | -33
Clc1ccccc1Cn1nnc(-c2cccs2)n1 | 143* | 41 | -30 | 1.8 | 128 | -45
CC(=O)NS(=O)(=O)c1ccc(NC(=O)c2ccccn2)cc1 | 99 | -9 | 8 | 1.2 | 101 | 2
CS(=O)(=O)Nc1cccc2[nH]ncc12 | 98 | -14 | 19 | 0.91 | 88 | 0
COc1ccc(N/N=C(/C#N)S(=O)(=O)C(C)(C)C)cc1 | 97 | -37 | 4 | 1.2 | 100 | 3
c1ccc(Nc2ncnc3c2oc2ccccc23)cc1 | 132* | 51 | 0 | 2.2 | 102 | -35
COc1ccccc1OCC(=O)Nc1ccccn1 | 129* | 125 | 16 | 1.1 | 92 | -29
CCCC(=O)N1CCN(c2ccc(NC(=O)c3ccc(Br)o3)cc2)CC1 | 104 | 7 | 13 | 0.8 | 92 | -5
Cc1ccc(C(=O)/C=C/C(=O)c2ccc(C)cc2)cc1 | 89 | -67 | -8 | 1.5 | 109 | 11
Cc1c(C(=O)N/N=C/c2cccs2)nc2ccccn12 | 117 | -11 | -3 | 1.5 | 108 | -19
Cc1ccc2nc(COc3ccc(Cl)cc3)cc(=O)n2c1 | 136* | 53 | 10 | 2.6 | 101 | -41
SMILES | STAT1 act | APP 5'UTR act | STAT3 blocker | NF-kB neuron act | STAT3 act | STAT1 inh
CCC(=O)Nc1cccc(NC(=S)NC(=O)c2ccc(Cl)cc2Cl)c1 | 122 | 19 | -5 | 1.3 | 103 | -25
CC1CCc2nc(NC(=O)c3ccco3)sc2C1 (configuration not stated) | 61 | 39 | 97* | 1.8 | 22 | 43*
CN1CCN(C(=O)C2=C[C@H](c3ccc(C(F)(F)F)cc3)C[C@H](OCc3ccc(CO)cc3)O2)CC1 | 91 | 3 | . | 1.1 | . | 12
CCc1ccc(C(=O)COC(=O)c2cccs2)cc1 | 115 | 156* | 26 | 1.8 | 80 | -23
COc1ccc(CNC(=O)COC(=O)c2ccccn2)cc1 | 102 | 6 | 2 | 1 | 103 | -2
C/C(=N\N1C(=O)CSC1=S)c1ccc(Br)cc1 | 101 | -26 | 13 | 1.1 | 95 | -1
O=C1CSC2=NCN(c3ccc4c(c3)OCO4)CN12 | 108 | 69 | -14 | 1.7 | 114 | -8
Cc1ccccc1N(CC(=O)Nc1ccc(F)cc1)S(C)(=O)=O | 105 | 10 | 17 | 1.2 | 89 | -4
COc1ccc(N(C(=O)c2ccccc2)S(=O)(=O)c2cccs2)cc1 | 87 | 2 | 4 | 0.97 | 107 | 12
Clc1ccccc1-c1nnc2sc(-c3ccc4c(c3)OCO4)nn12 | 102 | 22 | -3 | 1.2 | 106 | -2
O=C(NCCCn1ccnc1)c1ccc(S(=O)(=O)N2CCOCC2)cc1 | 99 | -6 | 12 | 4* | 97 | 0
Cc1cc(C(=O)N/N=C2\CC(=O)CC(C)(C)C2)c(C)n1-c1ccccc1 | 93 | 1 | 2 | 0.68 | 101 | 7
O=S(=O)(NCc1ccncc1)c1ccccc1 | 88 | -1 | 32 | 0.99 | 72 | 12
COc1ccc(C(=O)Nc2nc3cc(OC)c(OC)cc3c(=O)[nH]2)cc1 | 98 | 9 | 0 | 0.88 | 101 | 3
O=C(CN1C(=O)S/C(=C\c2ccccc2)C1=O)NNC(=O)c1ccccc1O | 96 | -5 | -4 | 1.1 | 102 | 4
CCN1C(=O)/C(=C\C=C2/C=CC=CN2CC)SC1=S | 134* | 48 | -18 | 2.2 | 118 | -38
O=C(N/N=C/c1ccc(F)cc1)c1ccccc1 | 129* | 66 | 5 | 2.6 | 97 | -32
CC(C)CCNC(=O)c1ccc(Cl)c(NC(=O)Cc2ccccc2)c1 | 100 | 13 | 2 | 1.2 | 101 | 0
O=C(OCc1ccccc1)c1cccc(-c2nnc(-c3ccccc3)o2)c1 | 93 | 5 | -5 | 2 | 104 | 8
COCCCN(C(=S)NC(=O)C12CC3CC(CC(C3)C1)C2)c1c(N)n(Cc2ccccc2)c(=O)[nH]c1=O | 113 | -14 | 2 | 0.91 | 103 | -16
Cc1cnc(NC(=O)c2cccc(S(=O)(=O)N3CC(C)OC(C)C3)c2)s1 (configuration not stated) | 96 | -4 | 11 | 1.1 | 94 | 2
O=C(N/N=C/c1ccc(-c2ccccc2Cl)o1)c1ccccc1 | 137* | 30 | 13 | 1.2 | 98 | -42
NS(=O)(=O)c1ccc(CCNC(=O)NC2(C(F)(F)F)Oc3ccccc3O2)cc1 | 117 | -25 | 0 | 3.9* | 103 | -18
CCOC(=O)CC(=O)Nc1nc2ccccc2s1 | 114 | 0 | 3 | 1.3 | 104 | -15
Cc1ccc(-c2cn3nc(C)c(C)nc3n2)cc1 | 111 | 47 | -4 | 4.7* | 107 | -14
COc1ccccc1OCCN1CSC(=S)N(C)C1 | 107 | -5 | 3 | 6.6* | 100 | -8

Screening data (PubChem BioAssay)
